Laboratory results from ChEMBL document CHEMBL1128250, “Structure-activity studies of 2,3,4,4a,5,9b-hexahydroindeno[1,2-c]pyridines as antispermatogenic agents for male contraception” (1995).
“And” between values parts separate entries of the source, which are not always exact repeats. Identical values can stand only once.

Columns and labels:
Mus musculus [1] = assay: Tested for its effect on spermatogenic index 3 days after single oral dose (10 mg/kg); type: functional
Procedure, shortened: (§1)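 Male CD-1 (ICR) mice, 7 weeks old on arrival, 5 per dose, single gavage of 10 mL/kg on day 0. Vehicle was 0.15 M acetate buffer pH 5, ethanol/Tween-20/water 3:7:90, or 1% Tween-20. Mice were killed with CO2 at 72 h and testes weighed and scored for spermatogenic index (0–6 scale). Results are % reduction versus the vehicle control. Dunnett's one-tailed t-test.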

Mus musculus [2] = assay: Tested for its effect on testes weight 3 days after single sub cutaneous dose (3 mg/kg); type: functional, Testis
Procedure, shortened: (§2)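 Single subcutaneous injection, 10 mL/kg, to male CD-1 mice (5 per dose) in ethanol/Tween-20/water (3:7:90, v/v/v) on day 0. Mice were killed at 72 h; testes were weighed and histology scored for spermatogenic index (0–6). Results are % reduction from the vehicle control, with a 30 mg/kg positive control group. Dunnett's one-tailed t-test.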

Mus musculus [3] = assay: Tested for its effect on testes weight 3 days after single oral dose (3 mg/kg); type: functional, Testis; procedure, shortened: as §1
Mus musculus [4] = assay: Tested for its effect on spermatogenic index 3 days after single oral dose (30 mg/kg); type: functional
Procedure, shortened: (§3)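 CD-1 outbred Swiss albino male mice, 5 per dose, single gavage on day 0 at 10 mL/kg. Vehicle was 0.15 M acetate buffer pH 5, ethanol/Tween-20/water (3:7:90), or 1% Tween-20 in water. CO2 euthanasia 72 h later. Testes weighed and histologically scored (spermatogenic index 0–6). Values are % reduction versus the assay's vehicle control. Positive control was 30 mg/kg of the parent compound. Significance by Dunnett's one-tailed t-test, p < 0.05.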

Mus musculus [5] = assay: Tested for its effect on testes weight 3 days after single sub cutaneous (10 mg/kg); type: functional, Testis; procedure, shortened: as §2
Mus musculus [6] = assay: Tested for its effect on spermatogenic index 3 days after single oral dose (3 mg/kg); type: functional; procedure, shortened: as §1
Mus musculus [7] = assay: Tested for its effect on testes weight 3 days after single oral dose (30 mg/kg); type: functional, Testis; procedure, shortened: as §3
Mus musculus [8] = assay: Tested for its effect on testes weight 3 days after single sub cutaneous dose (30 mg/kg); type: functional, Testis; procedure, shortened: as §2
Mus musculus [9] = assay: Tested for its effect on testes weight 3 days after single oral dose (10 mg/kg); type: functional, Testis; procedure, shortened: as §3
Mus musculus [10] = assay: Tested for its effect on spermatogenic index 3 days after single sub cutaneous dose (3 mg/kg); type: functional; procedure, shortened: as §2
Mus musculus [11] = assay: Tested for its effect on spermatogenic index 3 days after single sub cutaneous dose (10 mg/kg); type: functional; procedure, shortened: as §2
Mus musculus [12] = assay: Tested for its effect on testes weight 3 days after single oral dose (90 mg/kg); type: functional, Testis; procedure, shortened: as §3
Mus musculus [13] = assay: Tested for its effect on spermatogenic index 3 days after single oral dose (90 mg/kg),; type: functional; procedure, shortened: as §3
Mus musculus [14] = assay: Tested for its effect on spermatogenic index 3 days after single oral dose (3 mg/kg),; type: functional; procedure, shortened: as §1
Mus musculus [15] = assay: Tested for its effect on spermatogenic index 3 days after single oral dose (90 mg/kg); type: functional; procedure, shortened: as §3

Structure (SMILES)	Reduction (Mus musculus [4])	Reduction (Mus musculus [7]) [%]	Reduction (Mus musculus [12]) [%]	Reduction (Mus musculus [13]) [%]	other results
CCCOC(=O)c1ccc([C@@H]2c3cc(C)ccc3[C@H]3CN(CC)CC[C@@H]23)cc1.Cl	56% and 43%	31			Reduction (Mus musculus [1]): 33%; Reduction (Mus musculus [2]): 7%; Reduction (Mus musculus [3]): 11%; Reduction (Mus musculus [5]): 10%; Reduction (Mus musculus [6]): 2%; Reduction (Mus musculus [8]): 17%; Reduction (Mus musculus [9]): 3%; Reduction (Mus musculus [10]): -1%; Reduction (Mus musculus [11]): 13%
CCN1CC[C@H]2[C@H](c3ccccc3)c3cc(C)ccc3[C@H]2C1.Cl			-8	-9	
CCN1CCC(C(c2ccc(C)cc2)c2cccc(C)c2)CC1.Cl (stereo not drawn)	-5%	9			Reduction (Mus musculus [3]): 2%; Reduction (Mus musculus [14]): 2%
CCN1CC[C@H]2[C@H](c3cccc(C)c3)c3cc(C)ccc3[C@H]2C1.Cl			-11	-9	
CCN1CC[C@H]2[C@H](c3ccccc3)c3ccccc3[C@H]2C1.Cl			-2	2	
CCN1CC[C@H]2[C@H](c3ccc(CO)cc3)c3cc(C)ccc3[C@H]2C1.Cl	57%	23	4	-5	Reduction (Mus musculus [1]): 20%; Reduction (Mus musculus [8]): 6%; Reduction (Mus musculus [9]): 13%
CCCN1CC[C@H]2[C@H](c3ccc(C)cc3)c3cc(C)ccc3[C@H]2C1.Cl			11	0	
CCN1CC[C@@H]2[C@@H](c3ccc(C)cc3)c3cc(C)ccc3[C@H]2C1.Cl			-18	0	
Cc1ccc([C@@H]2c3cc(C)ccc3[C@H]3CNCC[C@@H]23)cc1.Cl			-3	-5	
CCN1CC[C@H]2[C@H](c3ccc(C(=O)O)cc3)c3cc(C)ccc3[C@H]2C1.Cl (stereo in doubt; 10k)	51% and 35%	28			Reduction (Mus musculus [1]): 36%; Reduction (Mus musculus [2]): 5%; Reduction (Mus musculus [3]): 13%; Reduction (Mus musculus [5]): -3%; Reduction (Mus musculus [8]): 17%; Reduction (Mus musculus [9]): 24%; Reduction (Mus musculus [10]): 8%; Reduction (Mus musculus [14]): 2%; Reduction (Mus musculus [11]): 27%
CCN1CCC(C(O)c2ccc(C)cc2)C(c2ccc(C)cc2)C1.Cl (stereo in doubt; 16a)			-9		
CCN1CCC(C(O)c2ccc(C)cc2)C(c2ccc(C)cc2)C1.Cl (stereo in doubt; 16b)			0	0	
CCN1CC[C@H]2[C@H](c3ccc(C(=O)O)cc3)c3cc(C)ccc3[C@H]2C1.Cl (stereo in doubt; (d)-10k)	67%	16	27		Reduction (Mus musculus [1]): 40%; Reduction (Mus musculus [3]): -5%; Reduction (Mus musculus [15]): 70%; Reduction (Mus musculus [6]): 21%; Reduction (Mus musculus [9]): 26%
CCN1CC[C@H]2[C@H](c3ccc(C(=O)O)cc3)c3cc(C)ccc3[C@H]2C1.Cl (stereo in doubt; (l)-10k)			-7		Reduction (Mus musculus [15]): 0%
